This is a sample that favours compounds with a hit; in the whole collection about 3% have one here.
SR-BI uptake up – SR-BI HDL lipid transfer activation; CHO ldlA[mSR-BI] cells, DiI-HDL uptake fluorescence, 3 h; 100 = double the neutral-control signal; activation, % at 12.5 µM; 320,000 compounds, 0.096% hits;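 active = mean replicate activation of at least 60% and every replicate at or above 60%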;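 also: 0% = median plate neutral-control signal and 100% = twice that signal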
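material = CHO ldlA[mSR-BI] cells | medium = Ham's F12 with 0.5% BSA, HEPES 25 mM, pH 7.4 | reagent = fluorescent DiI-HDL, 10 µg/mL final | compound dosing = single-point compound dose | incubation = 3 h, 37 °C | measured by = bottom-read fluorescence, 550/595 nm | measure = HDL uptake via cellular fluorescence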
DNA FID counter – fluorescent intercalator displacement, NS3 helicase counter-screen. AID 1845. inhibition, % at 7.9 µM. DNA fluorescent intercalator displacement, fluorescence. 290,000 compounds, 0.17% hits; in the data active = inhibition above about 37%;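 also: 0% = vehicle and 100% = reference compound; higher means more ethidium bromide displaced from hairpin DNA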
SR-BI DiI inh – mouse SR-BI HDL lipid transfer inhibition; Q61009; ldlA[mSR-BI] CHO cells, DiI-HDL uptake fluorescence, 3 h; inhibition, % at 12.5 µM; 320,000 compounds, 0.96% hits; AID 488896;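 active = mean replicate inhibition of at least 70% and a set share of replicates each scoring 70 or more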;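 also: 0% = median of neutral control wells and 100% = median of positive control wells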
Target sequence (Q61009 whole entry, looked up): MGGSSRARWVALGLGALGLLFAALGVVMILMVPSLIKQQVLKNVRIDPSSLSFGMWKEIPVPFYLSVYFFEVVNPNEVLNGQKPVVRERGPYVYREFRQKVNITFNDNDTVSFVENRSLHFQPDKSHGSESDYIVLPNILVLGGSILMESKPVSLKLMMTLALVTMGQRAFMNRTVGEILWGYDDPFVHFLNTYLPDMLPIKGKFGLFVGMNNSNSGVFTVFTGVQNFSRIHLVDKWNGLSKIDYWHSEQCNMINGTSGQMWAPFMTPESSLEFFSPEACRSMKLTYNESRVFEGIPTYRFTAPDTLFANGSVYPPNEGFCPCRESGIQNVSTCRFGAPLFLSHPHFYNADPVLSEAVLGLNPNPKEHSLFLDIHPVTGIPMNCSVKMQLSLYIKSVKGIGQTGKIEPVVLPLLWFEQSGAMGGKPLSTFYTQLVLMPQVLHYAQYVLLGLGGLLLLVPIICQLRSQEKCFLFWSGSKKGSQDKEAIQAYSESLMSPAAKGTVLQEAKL
Kir21 inh – blocks the mouse Kir2.1 inward-rectifier potassium channel; P35561; HEK293-Kir2.1, FluxOR thallium flux fluorescence; stronger effect = lower value; B-score at 10 µM; 310,000 compounds, 0.85% hits; AID 1672;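 active = fluorescence ratio B-score at or below minus 3 SD of library scores, with starting-brightness B-score within 2 SD, cut at about -4.2 in these data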;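 also: channel flux triggered by added potassium and thallium sulfate stimulus; B-score of peak minus minimum fluorescence over baseline after thallium stimulus; more negative B-score means stronger Kir2.1 block with less thallium influx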
ANO1 activ – activates or potentiates the mouse TMEM16A chloride channel; Q8BHY3; HEK293 TMEM16A/YFP-H148Q/I152L, iodide quench fluorescence; stronger effect = lower value; 340,000 compounds, 0.3% hits; AID 623877; B-score at 10 µM;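 active = fluorescence-ratio B-score plate-corrected deviation score at least 3 library SD below zero, with starting fluorescence score within 5 deviations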;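 also: channel opened by trigger with iodide after compound preincubation; score built on the fluorescence ratio of max minus min over baseline; more negative score means more quench and so TMEM16A activation or potentiation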
ANO1 block – blocks the mouse calcium-activated chloride channel TMEM16A; 310,000 compounds, 1.2% hits; Q8BHY3; normalized B-score (activity score, 25-100; higher = stronger inhibition) at 10 µM; HEK293 TMEM16A/YFP iodide influx fluorescence, ionomycin;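 active = ratio plate-corrected score three or more library SD toward inhibition, starting fluorescence score within five deviations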;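 also: score derived from kinetic fluorescence span divided by baseline fluorescence per well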
* = called active by the depositor; i = inactive; . = no result shown.

SMILES | SR-BI uptake up | DNA FID counter | SR-BI DiI inh | Kir21 inh | ANO1 activ | ANO1 block
CC(=O)c1ccc(NC(=O)C(C)O/N=C(\N)c2ccccc2)cc1 (configuration not stated) | 8.9 | . | -8.9 | . | i | .
CC(NC(=O)/C(C#N)=C/c1ccc([N+](=O)[O-])o1)c1ccccc1 (configuration not stated) | -6.7 | -10.9 | 6.7 | -7.65* | i | i
Cc1ccc(CNc2ncc(-c3ccc4c(c3)OCO4)n2C)cc1 | -13.7 | 20.9 | 13.7 | -10* | i | i
Cc1c(CCOC(=O)CC23CC4CC(CC(C)(C4)C2)C3)sc[n+]1CC(=O)c1ccccc1 | -13.7 | 2.1 | 13.7 | -2.28 | i | 100*
COC(=O)CN1C(=O)COc2ccc(S(=O)(=O)N3CCCCCC3)cc21 | 14.4 | -18.1 | -14.4 | -1.06 | i | i
CCN(c1ccccc1)S(=O)(=O)c1cc(C(=O)Nc2ccccc2Cl)ccc1F | -5.6 | -20.1 | 5.6 | -1.66 | i | i
Cc1cc(S(=O)(=O)N2CCOCC2)ccc1OCC(=O)Nc1ccc(F)cc1F | . | -22.2 | . | 0.63 | i | i
COc1ccc(-c2cc(C(=O)N/N=C/c3ccc4c(c3)OCO4)c3ccccc3n2)c(OC)c1 | -47.3 | -0.8 | 47.3 | 2.01 | i | i
c1ccc(-c2c(-c3ccccc3)n(Cc3ccco3)c3ncnc(NCCCn4ccnc4)c23)cc1 | 0.2 | 9.7 | -0.2 | -2.94 | i | 100*
CN(C)CCCNc1cc(-c2ccccc2)nc2cc(-c3cccc(F)c3)nn12 | -19.3 | 40.2* | 19.3 | -2.16 | i | i
N#CC(C#N)=NNc1ccc([N+](=O)[O-])cc1 | 0.0 | 3.0 | 0.0 | -2.02 | i | 100*
COc1cccc(OCCNCc2ccccc2)c1 | 4.2 | 10.2 | -4.2 | -0.91 | i | i
CCC(CO)Oc1cc(NC(=O)c2ccc([N+](=O)[O-])cc2)c2ncn(C(C)C)c2c1 (configuration not stated) | -45.3 | . | 45.3 | . | i | .
CCOc1ccc(S(=O)(=O)NC(C)(C)C)cc1-c1nc2c(C(C)(C)C)nn(C)c2c(=O)[nH]1 | 1.9 | -8.8 | -1.9 | -0.95 | -13.8* | i
CCOC(=O)CS(=O)(=O)c1nc(-c2ccc(F)cc2)cc(C(F)(F)F)n1 | -19.8 | -11.0 | 19.8 | -4.48* | i | i
OC1(c2ccccc2)CCN(Cc2ccccc2)CC1 | 1.7 | 0.3 | -1.7 | -7.58* | i | i
CCOC(=O)C1CCN(S(=O)(=O)c2ccc3c(c2)CC(C)N3C(=O)C2CCC2)CC1 (configuration not stated) | -5.3 | -53.5 | 5.3 | 0.34 | i | 25*
COc1ccccc1C(=O)NC(CCSC)C(=O)NCCCSc1ccccc1 (configuration not stated) | -28.3 | . | 28.3 | -0.33 | i | i
CCCCNS(=O)(=O)c1ccc(NC(=O)c2c(-c3ccccc3Cl)noc2C)cc1 | -34.9 | -17.6 | 34.9 | -0.08 | i | i
COc1ccc(NC(=O)c2cc(-c3ccncc3)nc3ccc(Br)cc23)cc1OC | -83.2 | -38.1 | 83.2* | 0.62 | i | 100*
O=C(N/N=C\c1c(O)ccc2ccccc12)c1ccc(O)cc1 | -93.9 | -10.3 | 93.9* | -0.08 | i | i
O=c1cc(C(F)(F)F)nc(SCc2cccc3ccccc23)[nH]1 | 8.0 | -29.8 | -8.0 | -3.15 | i | 25*
COc1ccccc1/C=C1\SC(=S)N(CCC(=O)NNC(=O)c2ccccc2O)C1=O | . | -10.4 | 124.3* | 1.49 | i | i
COc1ccc(NC(=O)c2cc3ccccc3cc2OC)cc1OC | -70.4 | -30.5 | 70.4* | 1 | i | i
COC(=O)c1c(C)[nH]c(C(=O)OCc2csc(CC(=O)Nc3ccccc3C)n2)c1C | -63.5 | . | 63.5 | . | i | .
COC(=O)CCS(=O)(=O)c1nc(-c2ccccc2)cc(C(F)(F)F)n1 | -6.9 | -7.3 | 6.9 | -4.6* | i | i
N#Cc1nc(Cc2cccc3ccccc23)oc1NCCCn1ccnc1 | -14.5 | 5.5 | 14.5 | -4.15 | i | i
CCC(C(=O)NCCc1c[nH]c2ccc(C)cc12)c1ccccc1 (configuration not stated) | 1.9 | -22.2 | -1.9 | -4.51* | i | i

From PubChem BioAssay
